The target in assay [1] is Sphingosine 1-phosphate receptor 3 (Homo sapiens) (UniProt Q99500). Briefly: Agonist activity at human S1P3 receptor expressed in CHOK1 cells. The note with it: CHO-K1. The class given is functional, cell-based. The method in brief:
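Human S1P3 with N-terminal HA tag, stably expressed in a FACS-isolated clonal CHO K1 line. Confluent monolayers were washed and loaded with a calcium-sensitive fluorescent dye, and calcium transients were monitored on compound addition. Eight-point concentration-effect curves were run in triplicate and presented as SEM.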

Assay [2] shares this target. Briefly: Antagonist activity at human S1P3 receptor expressed in CHOK1 cells assessed as effect on calcium mobilization. In kind it is functional, cell-based. The note with it: CHO-K1. A digest of the protocol:
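Calcium mobilization in a FACS-isolated clonal CHO K1 line stably expressing HA-tagged human S1P3, loaded with a calcium-sensitive dye. Concentration-effect curves for the agonist were run with and without 1 μM test phosphate. There were eight points in triplicate (SEM), and three independent experiments.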
For orientation: Calcium assays in cells follow changes in intracellular calcium, usually with a dye or a luminescent sensor.

The subject of assay [3] is Mus musculus. The assay can be described thus: Induction of lymphopenia in C57B1/6J mouse at 1 mg/kg, po after 48 hrs. Also noted: dose 1 mg/kg. The class given is functional, organism-based. The method in brief:
(§1)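 Female C57Bl/6j mice (n=3 per group) received a single oral gavage of 1 mg/kg in 2% hydroxypropyl β-cyclodextrin on day 0. Blood was drawn from the orbital sinus under light anesthesia on the indicated days. Total lymphocytes were counted on a Hemavet 950 blood analyzer.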

Assay [4] relates to Mus musculus. Briefly: Induction of lymphopenia in C57B1/6J mouse at 1 mg/kg, po after 8 days. The class given is functional, organism-based. Also noted: dose 1 mg/kg. A digest of the protocol:
as §1

The target of assay [5] is T1, Sphingosine kinase 2 (Mus musculus) (UniProt Q9JIA7).
T1 sequence (whole entry): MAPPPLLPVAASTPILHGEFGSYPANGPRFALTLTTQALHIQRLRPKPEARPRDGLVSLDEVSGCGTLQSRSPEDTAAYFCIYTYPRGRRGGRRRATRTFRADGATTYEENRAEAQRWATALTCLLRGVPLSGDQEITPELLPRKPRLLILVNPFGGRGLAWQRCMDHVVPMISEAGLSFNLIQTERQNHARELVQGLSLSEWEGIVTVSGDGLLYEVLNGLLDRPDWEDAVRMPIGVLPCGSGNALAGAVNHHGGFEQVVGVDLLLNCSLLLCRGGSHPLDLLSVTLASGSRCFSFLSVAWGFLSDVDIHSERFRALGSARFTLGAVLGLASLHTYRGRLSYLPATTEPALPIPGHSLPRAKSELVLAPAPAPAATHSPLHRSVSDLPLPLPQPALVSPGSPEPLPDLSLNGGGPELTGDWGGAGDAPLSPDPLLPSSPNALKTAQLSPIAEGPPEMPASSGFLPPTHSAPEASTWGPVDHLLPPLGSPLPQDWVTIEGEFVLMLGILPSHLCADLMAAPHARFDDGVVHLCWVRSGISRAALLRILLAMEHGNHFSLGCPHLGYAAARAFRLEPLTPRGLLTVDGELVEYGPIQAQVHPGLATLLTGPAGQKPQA
The assay can be described thus: Substrate activity at mouse Sphk2 expressed in HEK293T cells. The settings on record: HEK-293T.

The target in assay [6] is T2, Sphingosine 1-phosphate receptor 4 (Homo sapiens) (UniProt O95977).
T2 sequence (whole entry): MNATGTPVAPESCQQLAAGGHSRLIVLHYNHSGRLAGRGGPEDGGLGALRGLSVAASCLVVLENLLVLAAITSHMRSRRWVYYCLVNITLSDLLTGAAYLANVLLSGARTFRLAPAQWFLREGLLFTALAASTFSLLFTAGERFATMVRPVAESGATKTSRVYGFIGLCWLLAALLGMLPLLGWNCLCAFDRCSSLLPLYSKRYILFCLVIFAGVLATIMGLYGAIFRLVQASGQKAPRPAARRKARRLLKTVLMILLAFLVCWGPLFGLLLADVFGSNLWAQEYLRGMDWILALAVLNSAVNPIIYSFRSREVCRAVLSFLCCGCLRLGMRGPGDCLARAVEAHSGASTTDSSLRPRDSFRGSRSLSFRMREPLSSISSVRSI
Briefly: Activity at S1P4 receptor.

Assay [7] addresses Sphingosine 1-phosphate receptor 2 (Homo sapiens) (UniProt O95136). Briefly: Activity at S1P2 receptor.

Activity calls are given as the source filed them. No cut-off for these calls is given here.

Sphingosine 1-phosphate receptor 3 (Homo sapiens), sequence (Q99500 whole entry): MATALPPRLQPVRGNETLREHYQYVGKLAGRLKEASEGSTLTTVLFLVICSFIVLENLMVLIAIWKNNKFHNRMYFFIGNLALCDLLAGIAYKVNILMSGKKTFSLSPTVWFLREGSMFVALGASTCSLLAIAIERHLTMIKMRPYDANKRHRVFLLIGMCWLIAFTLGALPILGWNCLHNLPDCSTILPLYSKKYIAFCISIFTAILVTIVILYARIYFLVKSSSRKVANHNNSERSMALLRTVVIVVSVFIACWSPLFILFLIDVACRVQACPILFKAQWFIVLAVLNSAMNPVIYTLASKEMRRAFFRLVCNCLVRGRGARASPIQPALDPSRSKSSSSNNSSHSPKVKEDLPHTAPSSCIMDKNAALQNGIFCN
Sphingosine 1-phosphate receptor 2 (Homo sapiens), sequence (O95136 whole entry): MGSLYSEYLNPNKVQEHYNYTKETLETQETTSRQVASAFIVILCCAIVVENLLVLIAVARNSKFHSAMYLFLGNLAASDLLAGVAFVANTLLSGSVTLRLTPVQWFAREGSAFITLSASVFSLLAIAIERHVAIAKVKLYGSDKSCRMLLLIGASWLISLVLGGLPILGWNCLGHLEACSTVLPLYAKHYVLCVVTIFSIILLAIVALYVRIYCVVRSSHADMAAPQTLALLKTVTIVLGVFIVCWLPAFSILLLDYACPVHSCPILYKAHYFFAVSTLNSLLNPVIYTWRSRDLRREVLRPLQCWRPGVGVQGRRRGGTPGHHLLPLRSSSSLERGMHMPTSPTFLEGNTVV

On to `CCCCCCCCc1ccc([C@@H]2CC[C@](N)(COP(=O)(O)O)C2)cc1`, for which the outcome in assay [1] and in assay [2] was inactive.
Consider `CCCCCCCCc1ccc([C@H]2CC[C@](N)(COP(=O)(O)O)C2)cc1`, for which, in assay [1], the result was inactive. Besides, the outcome in assay [2] was Active.
As to `CCCCCCCCc1ccc([C@@H]2CC[C@](N)(CO)C2)cc1`, the outcome (with Mus musculus [3]; in the assay on Mus musculus [4]; in assay [5]) was Active.
`CCCCCCCCc1ccc([C@H]2CC[C@@](N)(COP(=O)(O)O)C2)cc1`: the outcome in assay [1] was inactive. The outcome in assay [2] was Active.
Turning to `CCCCCCCCc1ccc([C@@H]2CC[C@@](N)(CO)C2)cc1`, the result in assay [5] was inactive.
For the compound `CCCCCCCCc1ccc([C@H]2CC[C@@](N)(CO)C2)cc1`, the result in assay [5] was inactive.
As to `CCCCCCCCc1ccc(C2CCC(N)(COP(=O)(O)O)C2)cc1` (configuration not stated), the result in assay [6] was Active. The outcome in assay [7] was inactive.
Regarding `CCCCCCCCc1ccc([C@H]2CC[C@](N)(CO)C2)cc1`, the outcome (with Mus musculus [3]; in assay [5]) was Active.
For `CCCCCCCCc1ccc([C@@H]2CC[C@@](N)(COP(=O)(O)O)C2)cc1`, in assay [1], the result was inactive. Besides, the result in assay [2] was Active.
